Substitutions are numbered along the chain they refer to.
Columns and labels:
Conditions in all cases: stereoisomer not certain
OR2J2 (Homo sapiens) = target: T1, OR2J2 (Homo sapiens) (UniProt O76002)
T1 sequence (whole entry): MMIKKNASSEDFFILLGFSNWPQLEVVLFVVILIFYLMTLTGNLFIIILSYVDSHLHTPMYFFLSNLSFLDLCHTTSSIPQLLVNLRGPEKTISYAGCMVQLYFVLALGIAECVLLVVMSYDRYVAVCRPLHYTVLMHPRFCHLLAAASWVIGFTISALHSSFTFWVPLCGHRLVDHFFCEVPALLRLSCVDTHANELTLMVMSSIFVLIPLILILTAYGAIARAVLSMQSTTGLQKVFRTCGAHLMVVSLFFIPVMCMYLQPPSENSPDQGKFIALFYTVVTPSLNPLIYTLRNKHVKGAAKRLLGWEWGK
Summary of the method: (§1)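 Transient luciferase assays in mammalian cell lines were common, though methods varied by source. The values come from published papers and their supplementary material, with extra details from the original authors when needed. Responsive refers to a measured signal the original authors judged statistically different from baseline, and non-responsive (inactive) to the remainder.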

OR2J1 (Homo sapiens) = target: T2, OR2J1 (Homo sapiens) (UniProt Q9GZK6)
T2 sequence (whole entry): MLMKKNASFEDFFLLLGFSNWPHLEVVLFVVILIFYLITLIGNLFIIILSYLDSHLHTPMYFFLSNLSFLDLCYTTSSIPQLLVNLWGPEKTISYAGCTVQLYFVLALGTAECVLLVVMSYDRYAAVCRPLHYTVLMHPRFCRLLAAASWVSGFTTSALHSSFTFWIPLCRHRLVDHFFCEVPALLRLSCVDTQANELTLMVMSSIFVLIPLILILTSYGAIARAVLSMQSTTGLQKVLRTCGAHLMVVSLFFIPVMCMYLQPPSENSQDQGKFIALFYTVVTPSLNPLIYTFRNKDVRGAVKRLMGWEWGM
Summary of the method: as §1

OR2J3 (Homo sapiens) = target: T3, OR2J3 (Homo sapiens) (UniProt O76001)
T3 sequence (whole entry): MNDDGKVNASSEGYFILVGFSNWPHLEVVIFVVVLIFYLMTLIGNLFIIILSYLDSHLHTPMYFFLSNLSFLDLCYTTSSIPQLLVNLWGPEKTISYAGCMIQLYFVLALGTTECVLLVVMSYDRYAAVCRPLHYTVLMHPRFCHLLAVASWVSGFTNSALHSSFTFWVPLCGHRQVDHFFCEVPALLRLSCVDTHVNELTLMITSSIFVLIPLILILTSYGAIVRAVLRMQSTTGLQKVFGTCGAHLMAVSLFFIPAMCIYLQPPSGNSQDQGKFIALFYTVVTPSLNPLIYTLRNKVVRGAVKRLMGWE
Summary of the method: as §1

OR2K2 (Homo sapiens) = target: T4, OR2K2 (Homo sapiens) (UniProt Q8NGT1)
T4 sequence (whole entry): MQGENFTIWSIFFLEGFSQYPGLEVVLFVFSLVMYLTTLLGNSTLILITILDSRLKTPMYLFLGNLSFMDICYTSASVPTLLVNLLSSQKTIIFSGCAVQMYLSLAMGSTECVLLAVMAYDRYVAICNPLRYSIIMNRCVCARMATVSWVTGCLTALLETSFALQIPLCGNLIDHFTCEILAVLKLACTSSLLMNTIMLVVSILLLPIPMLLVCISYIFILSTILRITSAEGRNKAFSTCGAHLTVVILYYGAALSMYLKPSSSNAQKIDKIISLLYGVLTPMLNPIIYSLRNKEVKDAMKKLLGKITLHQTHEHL
Summary of the method: as §1

OR2L13 (Homo sapiens) = target: T5, OR2L13 (Homo sapiens) (UniProt Q8N349)
T5 sequence (whole entry): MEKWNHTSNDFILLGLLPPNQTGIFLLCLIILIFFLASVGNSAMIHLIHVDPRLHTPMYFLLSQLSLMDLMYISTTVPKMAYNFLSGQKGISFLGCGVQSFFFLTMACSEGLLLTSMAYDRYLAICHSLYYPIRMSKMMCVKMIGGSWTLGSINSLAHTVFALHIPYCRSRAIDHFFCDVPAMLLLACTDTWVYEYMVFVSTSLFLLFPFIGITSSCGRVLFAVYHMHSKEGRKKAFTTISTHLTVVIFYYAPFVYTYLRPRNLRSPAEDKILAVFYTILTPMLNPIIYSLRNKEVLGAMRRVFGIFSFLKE
Summary of the method: as §1

OR2L2 (Homo sapiens) = target: T6, OR2L2 (Homo sapiens) (UniProt Q8NH16)
T6 sequence (whole entry): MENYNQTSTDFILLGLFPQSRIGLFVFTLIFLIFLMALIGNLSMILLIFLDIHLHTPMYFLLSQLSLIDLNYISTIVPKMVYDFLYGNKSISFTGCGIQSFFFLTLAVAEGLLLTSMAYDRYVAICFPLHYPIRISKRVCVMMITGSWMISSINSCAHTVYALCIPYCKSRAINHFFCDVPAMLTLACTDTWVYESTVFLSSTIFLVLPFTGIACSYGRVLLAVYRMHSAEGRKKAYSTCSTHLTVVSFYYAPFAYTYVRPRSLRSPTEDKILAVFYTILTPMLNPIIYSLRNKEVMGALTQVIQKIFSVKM
Summary of the method: as §1

OR2L3 (Homo sapiens) = target: T7, OR2L3 (Homo sapiens) (UniProt Q8NG85)
T7 sequence (whole entry): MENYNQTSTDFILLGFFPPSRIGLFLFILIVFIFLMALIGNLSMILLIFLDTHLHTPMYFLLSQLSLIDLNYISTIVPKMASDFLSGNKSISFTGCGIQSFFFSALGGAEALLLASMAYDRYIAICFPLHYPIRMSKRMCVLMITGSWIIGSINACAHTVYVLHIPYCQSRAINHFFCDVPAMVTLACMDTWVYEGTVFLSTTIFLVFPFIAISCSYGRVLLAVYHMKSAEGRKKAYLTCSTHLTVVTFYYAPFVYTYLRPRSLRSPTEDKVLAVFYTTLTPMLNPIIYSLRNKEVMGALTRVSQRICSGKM
Summary of the method: as §1

OR2L5 (Homo sapiens) = target: T8, OR2L5 (Homo sapiens) (UniProt Q8NG80)
T8 sequence (whole entry): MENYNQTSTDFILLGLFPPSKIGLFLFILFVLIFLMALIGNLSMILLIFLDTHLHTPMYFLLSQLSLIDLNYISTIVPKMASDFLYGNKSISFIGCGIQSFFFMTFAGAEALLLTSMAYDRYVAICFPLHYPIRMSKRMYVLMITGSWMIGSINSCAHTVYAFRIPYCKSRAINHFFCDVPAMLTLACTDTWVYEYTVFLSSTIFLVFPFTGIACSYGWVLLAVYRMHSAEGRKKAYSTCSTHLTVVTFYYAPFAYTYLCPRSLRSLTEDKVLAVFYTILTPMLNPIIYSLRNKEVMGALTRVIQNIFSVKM
Summary of the method: as §1

OR2L8 (Homo sapiens) = target: T9, OR2L8 (Homo sapiens) (UniProt Q8NGY9)
T9 sequence (whole entry): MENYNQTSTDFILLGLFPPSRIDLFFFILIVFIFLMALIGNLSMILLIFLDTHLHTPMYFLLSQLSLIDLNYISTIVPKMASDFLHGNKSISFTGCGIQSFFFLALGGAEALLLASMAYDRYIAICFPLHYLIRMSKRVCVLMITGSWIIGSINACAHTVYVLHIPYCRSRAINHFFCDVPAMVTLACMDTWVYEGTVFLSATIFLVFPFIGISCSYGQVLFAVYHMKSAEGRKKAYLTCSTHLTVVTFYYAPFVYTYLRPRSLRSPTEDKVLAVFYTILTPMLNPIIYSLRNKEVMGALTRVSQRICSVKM
Summary of the method: as §1

OR2M2 (Homo sapiens) = target: T10, OR2M2 (Homo sapiens) (UniProt Q96R28)
T10 sequence (whole entry): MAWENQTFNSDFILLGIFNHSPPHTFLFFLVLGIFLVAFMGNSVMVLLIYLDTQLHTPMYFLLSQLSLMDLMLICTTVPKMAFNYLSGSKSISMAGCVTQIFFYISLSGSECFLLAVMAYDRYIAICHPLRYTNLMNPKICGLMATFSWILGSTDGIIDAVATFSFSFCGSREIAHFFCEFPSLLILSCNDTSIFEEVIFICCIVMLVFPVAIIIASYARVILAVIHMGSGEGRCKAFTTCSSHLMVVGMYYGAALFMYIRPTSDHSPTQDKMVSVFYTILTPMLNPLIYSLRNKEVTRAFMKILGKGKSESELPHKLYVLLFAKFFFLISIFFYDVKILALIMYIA
Summary of the method: as §1

OR2M3 (Homo sapiens) = target: T11, OR2M3 (Homo sapiens) (UniProt Q8NG83)
T11 sequence (whole entry): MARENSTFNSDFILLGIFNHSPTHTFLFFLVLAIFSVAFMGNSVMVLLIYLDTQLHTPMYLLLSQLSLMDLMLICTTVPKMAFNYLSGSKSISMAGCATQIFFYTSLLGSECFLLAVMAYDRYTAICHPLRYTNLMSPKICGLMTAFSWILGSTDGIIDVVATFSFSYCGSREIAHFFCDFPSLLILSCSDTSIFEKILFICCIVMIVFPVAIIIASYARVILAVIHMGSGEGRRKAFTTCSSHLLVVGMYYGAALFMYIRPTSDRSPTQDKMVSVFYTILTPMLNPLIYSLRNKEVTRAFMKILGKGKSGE
Summary of the method: as §1

OR2M3 A216T = test system: OR2M3 A216T
Summary of the method: as §1

OR2M3 A33G M144T = test system: OR2M3 A33G M144T
Summary of the method: as §1

OR2M3 A33G = test system: OR2M3 A33G
Summary of the method: as §1

OR2H2 = test system: T12, OR2H2
T12 sequence (whole entry): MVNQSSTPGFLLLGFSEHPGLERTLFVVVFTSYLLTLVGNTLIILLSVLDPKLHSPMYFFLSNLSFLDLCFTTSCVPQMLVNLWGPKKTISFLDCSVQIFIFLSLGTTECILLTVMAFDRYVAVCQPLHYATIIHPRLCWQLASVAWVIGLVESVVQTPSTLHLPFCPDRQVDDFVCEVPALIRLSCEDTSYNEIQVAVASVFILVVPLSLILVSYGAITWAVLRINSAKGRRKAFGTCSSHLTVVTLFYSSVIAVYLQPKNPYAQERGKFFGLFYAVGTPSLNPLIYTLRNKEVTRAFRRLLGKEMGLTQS
Summary of the method: as §1

OR2J1 L14I V182A = test system: T13, OR2J1 L14I V182A
T13 sequence (whole entry): T2 sequence (whole entry) with L14I, V182A
Summary of the method: as §1

OR2J2 = test system: T14, OR2J2
T14 sequence (whole entry): T1 sequence (whole entry) with H74Y, A111T, A146V, A218T
Summary of the method: as §1

OR2J3 = test system: T15, OR2J3
T15 sequence (whole entry): T3 sequence (whole entry) with V228I, I261M
Summary of the method: as §1

Measured: odorant receptor agonist call

Chain of OR2M3 A216T (as listed by the source, stated change not applied): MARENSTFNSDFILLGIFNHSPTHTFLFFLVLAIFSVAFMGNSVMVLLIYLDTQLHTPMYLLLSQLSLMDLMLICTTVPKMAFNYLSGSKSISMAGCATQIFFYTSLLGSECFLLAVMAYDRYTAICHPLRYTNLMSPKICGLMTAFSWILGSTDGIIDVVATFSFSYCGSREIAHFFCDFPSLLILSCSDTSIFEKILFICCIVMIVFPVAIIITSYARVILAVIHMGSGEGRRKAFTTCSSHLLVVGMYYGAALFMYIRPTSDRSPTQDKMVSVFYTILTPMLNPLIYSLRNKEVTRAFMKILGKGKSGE
Chain of OR2M3 A33G (as listed by the source, stated change not applied): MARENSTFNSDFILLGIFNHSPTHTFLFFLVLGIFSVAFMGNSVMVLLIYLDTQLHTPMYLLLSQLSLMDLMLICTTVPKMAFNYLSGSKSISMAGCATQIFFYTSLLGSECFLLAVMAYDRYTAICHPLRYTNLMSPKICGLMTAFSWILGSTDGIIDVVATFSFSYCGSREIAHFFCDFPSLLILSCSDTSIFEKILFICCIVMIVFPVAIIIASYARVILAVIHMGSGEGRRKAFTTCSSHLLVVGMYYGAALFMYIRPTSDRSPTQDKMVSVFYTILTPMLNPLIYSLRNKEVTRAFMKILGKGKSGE

CCCCCC1=C(C)CCC1=O
inactive: OR2J2 (Homo sapiens)

CCCCCC(=O)CC
inactive: OR2J2 (Homo sapiens)

CCCCOC=O
inactive: OR2J2 (Homo sapiens)

CCC(S)C(C)CO (stereo not given)
active: OR2M3 (Homo sapiens) | OR2M3 A216T | OR2M3 A33G
not listed: OR2H2 | OR2J1 L14I V182A | OR2J2 | OR2J3
inactive: all other assays above

COc1cc(C(=O)O)ccc1O
inactive: OR2J2 (Homo sapiens)

CC1CCCCCCCCCCCCC(=O)C1 (stereo not given)
inactive: OR2J1 (Homo sapiens) | OR2J2 (Homo sapiens) | OR2J3 (Homo sapiens) | OR2K2 (Homo sapiens) | OR2L13 (Homo sapiens) | OR2L3 (Homo sapiens) | OR2L5 (Homo sapiens) | OR2L8 (Homo sapiens) | OR2M2 (Homo sapiens) | OR2M3 (Homo sapiens)

CC(CO)CS (stereo not given)
not listed: OR2M3 A216T | OR2M3 A33G M144T | OR2M3 A33G | OR2H2 | OR2J1 L14I V182A | OR2J2 | OR2J3
inactive: all other assays above

O=C1Cc2ccccc2O1
inactive: OR2J2 (Homo sapiens)

CCCCC(C)=O
inactive: OR2J2 (Homo sapiens)

Cc1cnc(C)c(C)n1
not listed: OR2J2 (Homo sapiens) | OR2M3 A216T | OR2M3 A33G M144T | OR2M3 A33G
inactive: all other assays above

Source: the M2OR odorant receptor database
